Test results: ChEMBL document CHEMBL1131306, “Novel and specific respiratory syncytial virus inhibitors that target virus fusion” (J Med Chem, 1998)

How the values were obtained:
Assay type in all cases: functional, organism-based
[1] = tested on: Human orthopneumovirus; assay: Inhibitory concentration was evaluated against human respiratory syncytial virus,(HRSV) strain A2.
Method in brief: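 HRSV strain A2 (160 PFU/well) on human foreskin fibroblasts seeded 4 × 10^4/well day 0. Compound added day 1, serially diluted 2-fold over 10 concentrations, at least in duplicate. After 4 days at 37 °C, virus growth quantified by ELISA. IC50 = 50% growth inhibition, averaged; tested in two separate weeks, retested if values differed over 2-fold.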

[2] = tested on: Human alphaherpesvirus 1; assay: Inhibitory concentration was evaluated against herpes simplex 1,strain patton.
Method in brief: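 HSV-1 strain Patton in African green monkey kidney (Vero) cells, seeded 4 × 10^4/well on day 0. Compound added day 1 as 10 two-fold dilutions, at least in duplicate, then virus added. Growth measured by ELISA 28 h post-infection. IC50 = 50% growth inhibition, averaged; repeated in two different weeks, retested if over 2-fold apart.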

[3] = tested on: Human betaherpesvirus 5; assay: Inhibitory concentration was evaluated against human cytomegalovirus (HCMV),strain Ad169.
Method in brief: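 HCMV Ad169 engineered to encode β-glucuronidase. Human foreskin fibroblasts seeded 4 × 10^4/well on day 0. Compound added day 1 as 10 two-fold dilutions, each at least in duplicate, then virus added. Growth read as β-glucuronidase in culture on day 4. IC50 averaged; each compound run at least twice in different weeks, retested if IC50s differed over 2-fold.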

IC50 [1] [µM]	IC50 [2] [µM]	IC50 [3] [µM]	SMILES
> 25	> 25	> 25	CCCN(CCC)S(=O)(=O)c1cccc(Nc2nc(Nc3cccc(S(=O)(=O)N(CCC)CCC)c3)nc(Nc3ccc(-c4ccc(Nc5nc(Nc6cccc(S(=O)(=O)N(CCC)CCC)c6)nc(Nc6cccc(S(=O)(=O)N(CCC)CCC)c6)n5)cc4S(=O)(=O)O)c(S(=O)(=O)O)c3)n2)c1
0.24	> 25	1.2	NC(=O)CCNS(=O)(=O)c1cccc(Nc2nc(Nc3cccc(S(=O)(=O)NCCC(N)=O)c3)nc(Nc3ccc(-c4ccc(Nc5nc(Nc6cccc(S(=O)(=O)NCCC(N)=O)c6)nc(Nc6cccc(S(=O)(=O)NCCC(N)=O)c6)n5)cc4S(=O)(=O)O)c(S(=O)(=O)O)c3)n2)c1
0.09	14.7	2.3	O=S(=O)(O)c1cc(Nc2nc(Nc3cccc(S(=O)(=O)N(CCO)CCO)c3)nc(Nc3cccc(S(=O)(=O)N(CCO)CCO)c3)n2)ccc1-c1ccc(Nc2nc(Nc3cccc(S(=O)(=O)N(CCO)CCO)c3)nc(Nc3cccc(S(=O)(=O)N(CCO)CCO)c3)n2)cc1S(=O)(=O)O
0.25	20	20.5	Cc1cc(-c2cc(C)c(Nc3nc(Nc4cccc(S(=O)(=O)N(CCC(N)=O)CCC(N)=O)c4)nc(Nc4cccc(S(=O)(=O)N(CCC(N)=O)CCC(N)=O)c4)n3)cc2S(=O)(=O)O)c(S(=O)(=O)O)cc1Nc1nc(Nc2cccc(S(=O)(=O)N(CCC(N)=O)CCC(N)=O)c2)nc(Nc2cccc(S(=O)(=O)N(CCC(N)=O)CCC(N)=O)c2)n1
> 25			NC(=O)CCN(CCC(N)=O)C(=O)c1cccc(Nc2nc(Nc3cccc(C(=O)N(CCC(N)=O)CCC(N)=O)c3)nc(Nc3ccc(-c4ccc(Nc5nc(Nc6cccc(C(=O)N(CCC(N)=O)CCC(N)=O)c6)nc(Nc6cccc(C(=O)N(CCC(N)=O)CCC(N)=O)c6)n5)cc4S(=O)(=O)O)c(S(=O)(=O)O)c3)n2)c1
2.9	17.7	14.7	NC(=O)CCN(CCC(N)=O)S(=O)(=O)c1ccc(Nc2nc(Nc3ccc(S(=O)(=O)N(CCC(N)=O)CCC(N)=O)cc3)nc(Nc3ccc(-c4ccc(Nc5nc(Nc6ccc(S(=O)(=O)N(CCC(N)=O)CCC(N)=O)cc6)nc(Nc6ccc(S(=O)(=O)N(CCC(N)=O)CCC(N)=O)cc6)n5)cc4S(=O)(=O)O)c(S(=O)(=O)O)c3)n2)cc1
0.35	7.5	0.9	NC(=O)CCN(CCC(N)=O)S(=O)(=O)c1cccc(Nc2nc(Nc3cccc(S(=O)(=O)N(CCC(N)=O)CCC(N)=O)c3)nc(Nc3ccc(-c4ccc(Nc5nc(Nc6cccc(S(=O)(=O)N(CCC(N)=O)CCC(N)=O)c6)nc(Nc6cccc(S(=O)(=O)N(CCC(N)=O)CCC(N)=O)c6)n5)cc4C(=O)O)c(C(=O)O)c3)n2)c1
1.7	8.8	1.2	NS(=O)(=O)c1cccc(Nc2nc(Nc3cccc(S(N)(=O)=O)c3)nc(Nc3ccc(-c4ccc(Nc5nc(Nc6cccc(S(N)(=O)=O)c6)nc(Nc6cccc(S(N)(=O)=O)c6)n5)cc4S(=O)(=O)O)c(S(=O)(=O)O)c3)n2)c1
> 25			Cc1ccc(S(=O)(=O)N(CCC(N)=O)CCC(N)=O)cc1Nc1nc(Nc2ccc(-c3ccc(Nc4nc(Nc5cc(S(=O)(=O)N(CCC(N)=O)CCC(N)=O)ccc5C)nc(Nc5cc(S(=O)(=O)N(CCC(N)=O)CCC(N)=O)ccc5C)n4)cc3S(=O)(=O)O)c(S(=O)(=O)O)c2)nc(Nc2cc(S(=O)(=O)N(CCC(N)=O)CCC(N)=O)ccc2C)n1
22.5		> 25	NC(=O)CCN(CCC(N)=O)S(=O)(=O)c1cccc(Nc2nc(Nc3cccc(S(=O)(=O)N(CCC(N)=O)CCC(N)=O)c3)nc(Nc3ccc(CCc4ccc(Nc5nc(Nc6cccc(S(=O)(=O)N(CCC(N)=O)CCC(N)=O)c6)nc(Nc6cccc(S(=O)(=O)N(CCC(N)=O)CCC(N)=O)c6)n5)cc4S(=O)(=O)O)c(S(=O)(=O)O)c3)n2)c1
> 25	> 25	> 25	NC(=O)CCN(CCC(N)=O)S(=O)(=O)c1cccc(Nc2nc(Nc3cccc(S(=O)(=O)N(CCC(N)=O)CCC(N)=O)c3)nc(Nc3ccc(-c4ccc(Nc5nc(Nc6cccc(S(=O)(=O)N(CCC(N)=O)CCC(N)=O)c6)nc(Nc6cccc(S(=O)(=O)N(CCC(N)=O)CCC(N)=O)c6)n5)cc4CO)c(CO)c3)n2)c1
> 25	25	> 25	Cc1cc(-c2ccc(Nc3nc(Nc4cccc(S(=O)(=O)N(CCC(N)=O)CCC(N)=O)c4)nc(Nc4cccc(S(=O)(=O)N(CCC(N)=O)CCC(N)=O)c4)n3)c(C)c2)ccc1Nc1nc(Nc2cccc(S(=O)(=O)N(CCC(N)=O)CCC(N)=O)c2)nc(Nc2cccc(S(=O)(=O)N(CCC(N)=O)CCC(N)=O)c2)n1
0.05	> 25	18.5	NC(=O)CCN(CCC(N)=O)S(=O)(=O)c1cccc(Nc2nc(Nc3cccc(S(=O)(=O)N(CCC(N)=O)CCC(N)=O)c3)nc(Nc3ccc(-c4ccc(Nc5nc(Nc6cccc(S(=O)(=O)N(CCC(N)=O)CCC(N)=O)c6)nc(Nc6cccc(S(=O)(=O)N(CCC(N)=O)CCC(N)=O)c6)n5)cc4S(=O)(=O)O)c(S(=O)(=O)O)c3)n2)c1
> 25		> 25	COC(=O)c1cc(Nc2nc(Nc3cccc(S(=O)(=O)N(CCC(N)=O)CCC(N)=O)c3)nc(Nc3cccc(S(=O)(=O)N(CCC(N)=O)CCC(N)=O)c3)n2)ccc1-c1ccc(Nc2nc(Nc3cccc(S(=O)(=O)N(CCC(N)=O)CCC(N)=O)c3)nc(Nc3cccc(S(=O)(=O)N(CCC(N)=O)CCC(N)=O)c3)n2)cc1C(=O)OC
0.15	5.5	> 25	NC(=O)CCN(CCC(N)=O)S(=O)(=O)c1cccc(Nc2nc(Nc3cccc(S(=O)(=O)N(CCC(N)=O)CCC(N)=O)c3)nc(Nc3ccc(/C=C/c4ccc(Nc5nc(Nc6cccc(S(=O)(=O)N(CCC(N)=O)CCC(N)=O)c6)nc(Nc6cccc(S(=O)(=O)N(CCC(N)=O)CCC(N)=O)c6)n5)cc4S(=O)(=O)O)c(S(=O)(=O)O)c3)n2)c1
